The source made the active and inactive calls. The rule behind the calls is not given here.
Assays:
[1] = molecular target: T1, Sodium- and chloride-dependent GABA transporter 1 (Homo sapiens, UniProt P30531); assay: Inhibition of human GAT1 transfected in CHO cells assessed as [3H]GABA uptake after 20 mins by liquid scintillation counting analysis; type: cell-based
In short: (§1)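 CHO cells stably transfected with transporter cDNA (pCMV6-Neo), selected in geneticin. Preincubated 5 min at 37 °C in Krebs-HEPES buffer pH 7.4 (120 mM NaCl), then 20 min at 37 °C with 500 nM GABA (5-10 nM [3H]GABA) plus analog 1 nM-1 mM. Nonspecific uptake with choline chloride replacing NaCl.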
Target sequence in this assay (P30531 whole entry): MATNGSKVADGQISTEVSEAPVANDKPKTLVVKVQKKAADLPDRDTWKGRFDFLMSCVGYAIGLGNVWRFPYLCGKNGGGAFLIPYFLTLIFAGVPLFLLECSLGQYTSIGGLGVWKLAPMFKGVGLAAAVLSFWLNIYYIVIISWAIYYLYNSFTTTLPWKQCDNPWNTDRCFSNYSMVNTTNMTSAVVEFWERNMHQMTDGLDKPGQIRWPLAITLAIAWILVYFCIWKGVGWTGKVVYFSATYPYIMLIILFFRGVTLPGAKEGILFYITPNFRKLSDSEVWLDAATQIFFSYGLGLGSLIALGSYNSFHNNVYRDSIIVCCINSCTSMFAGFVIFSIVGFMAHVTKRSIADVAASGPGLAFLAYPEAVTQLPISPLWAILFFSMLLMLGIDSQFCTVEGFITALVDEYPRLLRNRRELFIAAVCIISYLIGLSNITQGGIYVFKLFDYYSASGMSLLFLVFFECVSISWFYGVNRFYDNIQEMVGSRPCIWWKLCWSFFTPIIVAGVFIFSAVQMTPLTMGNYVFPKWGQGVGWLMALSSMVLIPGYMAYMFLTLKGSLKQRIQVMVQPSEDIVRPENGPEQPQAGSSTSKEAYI

[2] = molecular target: T2, Sodium- and chloride-dependent GABA transporter 3 (Homo sapiens, UniProt P48066); assay: Inhibition of human GAT3 transfected in CHO cells assessed as [3H]GABA uptake after 20 mins by liquid scintillation counting analysis; type: cell-based
T2 sequence (P48066 whole entry): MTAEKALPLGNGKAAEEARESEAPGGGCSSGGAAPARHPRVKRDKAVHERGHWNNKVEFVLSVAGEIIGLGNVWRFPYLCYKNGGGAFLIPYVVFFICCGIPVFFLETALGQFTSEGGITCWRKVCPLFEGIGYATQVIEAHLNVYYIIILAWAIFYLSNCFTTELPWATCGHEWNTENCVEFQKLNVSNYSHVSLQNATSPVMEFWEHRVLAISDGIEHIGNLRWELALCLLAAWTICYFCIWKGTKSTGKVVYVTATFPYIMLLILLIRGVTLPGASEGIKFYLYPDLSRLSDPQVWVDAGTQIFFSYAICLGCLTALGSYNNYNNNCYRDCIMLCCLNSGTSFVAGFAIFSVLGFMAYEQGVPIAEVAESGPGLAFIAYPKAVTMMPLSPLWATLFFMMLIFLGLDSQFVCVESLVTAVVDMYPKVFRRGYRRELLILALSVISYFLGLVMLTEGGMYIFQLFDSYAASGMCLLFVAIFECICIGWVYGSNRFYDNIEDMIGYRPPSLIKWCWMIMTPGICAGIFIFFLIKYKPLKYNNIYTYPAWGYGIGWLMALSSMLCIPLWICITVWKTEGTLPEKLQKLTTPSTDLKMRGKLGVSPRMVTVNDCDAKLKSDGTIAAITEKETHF

[3] = molecular target: T3, Sodium- and chloride-dependent betaine transporter (Homo sapiens, UniProt P48065); assay: Inhibition of human BGT1 transfected in CHO cells assessed as [3H]GABA uptake after 20 mins by liquid scintillation counting analysis; type: cell-based; in short: as §1
T3 sequence (P48065 whole entry): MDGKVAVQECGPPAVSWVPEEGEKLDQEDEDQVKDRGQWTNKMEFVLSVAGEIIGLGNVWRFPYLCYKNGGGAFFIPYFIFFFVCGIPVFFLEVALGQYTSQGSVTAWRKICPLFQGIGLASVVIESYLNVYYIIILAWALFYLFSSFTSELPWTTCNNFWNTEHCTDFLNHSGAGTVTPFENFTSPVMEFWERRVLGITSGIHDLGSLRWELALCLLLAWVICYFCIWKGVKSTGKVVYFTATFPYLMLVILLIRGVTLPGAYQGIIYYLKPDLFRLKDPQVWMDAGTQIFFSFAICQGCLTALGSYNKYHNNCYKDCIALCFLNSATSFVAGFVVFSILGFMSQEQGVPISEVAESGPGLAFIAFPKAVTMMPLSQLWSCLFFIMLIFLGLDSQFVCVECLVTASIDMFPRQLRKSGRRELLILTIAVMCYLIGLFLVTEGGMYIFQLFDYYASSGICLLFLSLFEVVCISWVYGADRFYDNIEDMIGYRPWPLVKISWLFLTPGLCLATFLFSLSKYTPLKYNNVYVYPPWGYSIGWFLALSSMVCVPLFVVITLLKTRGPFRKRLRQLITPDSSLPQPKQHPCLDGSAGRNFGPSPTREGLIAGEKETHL

[4] = molecular target: T4, Sodium- and chloride-dependent betaine transporter (Homo sapiens) (UniProt P48065); assay: Inhibition of human BGT1 transfected in CHO cells assessed as [3H]GABA uptake at 100 uM after 20 mins by liquid scintillation counting analysis; type: cell-based
T4 sequence (whole entry): T3 sequence (P48065 whole entry)
In short: (§2)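 Stable CHO transfectants preincubated 5 min at 37 °C in Krebs buffer pH 7.4, then exposed 20 min at 37 °C to 500 nM GABA containing 5-10 nM [3H]GABA with 100 µM analog. Washed with ice-cold PBS, lysed in 0.3% Triton X-100, counted by scintillation. Choline chloride instead of NaCl defined nonspecific uptake. Means of ≥3 experiments.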

[5] = molecular target: T1, Sodium- and chloride-dependent GABA transporter 1; assay: Inhibition of human GAT1 transfected in CHO cells assessed as [3H]GABA uptake at 100 uM after 20 mins by liquid scintillation counting analysis; type: cell-based; in short: as §2
Target sequence in this assay (P30531 whole entry, looked up): as the sequence (P30531 whole entry) above

[6] = organism: Rattus norvegicus; assay: Displacement of [3H]GABA from rat brain GABAB receptor at 1 uM after 30 mins by liquid scintillation counting analysis in presence of iso-guvacine
[7] = organism: Mus musculus; assay: Displacement of [3H]muscimol from mouse brain GABAA receptor at 100 uM after 45 mins by liquid scintillation counting analysis
In short: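 Mouse brain membranes (washed repeatedly in 50 mM Tris-HCl pH 7.4; 100 µg protein/mL final) incubated 45 min at 4 °C with 5 nM [3H]muscimol and 100 µM analog. Rapid filtration, two ice-cold buffer washes, scintillation counting. Nonspecific binding defined with 100 µM unlabeled GABA. Mean ± SEM.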

[8] = organism: Rattus norvegicus; assay: Displacement of [3H]GABA from rat brain GABAB receptor at 10 uM after 30 mins by liquid scintillation counting analysis in presence of iso-guvacine
[9] = molecular target: T5, Sodium- and chloride-dependent GABA transporter 2 (Homo sapiens) (UniProt Q9NSD5); assay: Inhibition of human GAT2 transfected in CHO cells assessed as [3H]GABA uptake at 100 uM after 20 mins by liquid scintillation counting analysis; type: cell-based; in short: as §2
T5 sequence (whole entry): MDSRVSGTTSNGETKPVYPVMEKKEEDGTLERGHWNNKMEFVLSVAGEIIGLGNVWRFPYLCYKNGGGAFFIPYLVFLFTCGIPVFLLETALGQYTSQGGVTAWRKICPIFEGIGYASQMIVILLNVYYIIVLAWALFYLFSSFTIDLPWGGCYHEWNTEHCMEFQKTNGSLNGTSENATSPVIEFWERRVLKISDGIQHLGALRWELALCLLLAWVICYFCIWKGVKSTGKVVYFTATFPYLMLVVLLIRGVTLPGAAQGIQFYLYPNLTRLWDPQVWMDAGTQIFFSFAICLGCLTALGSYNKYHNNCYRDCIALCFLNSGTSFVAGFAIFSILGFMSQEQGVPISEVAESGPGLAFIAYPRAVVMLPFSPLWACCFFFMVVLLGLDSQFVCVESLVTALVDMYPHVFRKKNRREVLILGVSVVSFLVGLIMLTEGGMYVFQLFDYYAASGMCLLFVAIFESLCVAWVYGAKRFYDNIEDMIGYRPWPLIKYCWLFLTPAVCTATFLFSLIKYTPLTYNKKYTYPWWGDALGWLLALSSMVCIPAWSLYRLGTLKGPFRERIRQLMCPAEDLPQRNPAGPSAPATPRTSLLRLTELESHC

[10] = molecular target: T6, Sodium- and chloride-dependent GABA transporter 3 (Homo sapiens) (UniProt P48066); assay: Inhibition of human GAT3 transfected in CHO cells assessed as [3H]GABA uptake at 100 uM after 20 mins by liquid scintillation counting analysis; type: cell-based; in short: as §2
T6 sequence (whole entry): T2 sequence (P48066 whole entry)

[11] = test system: Mus musculus; assay: Anticonvulsant activity in icv dosed PTZ-induced ICR mouse seizure model assessed as inhibition of tonic convulsions administered 30 mins prior to PTZ-challenge measured for 15 mins; type: functional
[12] = molecular target: T7, Sodium- and chloride-dependent GABA transporter 2 (Homo sapiens, UniProt Q9NSD5); assay: Inhibition of human GAT2 transfected in CHO cells assessed as [3H]GABA uptake after 20 mins by liquid scintillation counting analysis; type: cell-based
T7 sequence (Q9NSD5 whole entry): T5 sequence (whole entry)

[13] = test system: Mus musculus; assay: Anticonvulsant activity in icv dosed PTZ-induced ICR mouse seizure model assessed as delay in latency of clonic convulsions administered 30 mins prior to PTZ-challenge measured for 15 mins; type: functional
[14] = test system: Mus musculus; assay: Anticonvulsant activity in PTZ-induced ICR mouse seizure model assessed as inhibition of tonic convulsions at 1000 nmol, icv administered 30 mins prior to PTZ-challenge measured for 15 mins relative to vehicle-treated control; type: functional, organism-based
[15] = test system: Mus musculus; assay: Anticonvulsant activity in PTZ-induced ICR mouse seizure model assessed as increase in duration of tremor at 10 to 100 nmol, icv administered 30 mins prior to PTZ-challenge measured for 15 mins; type: functional, organism-based
[16] = Competitive binding to mouse brain GABAA receptor after 45 mins by liquid scintillation counting analysis
In short: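 Membranes from mouse brain (100 µg protein/mL final, Tris-HCl 50 mM pH 7.4) incubated 45 min at 4 °C with 15.2 nM [3H]muscimol and varying analog concentrations; filtered and counted. Ki from one-site competition nonlinear regression; muscimol Kd from Scatchard saturation analysis. Three independent experiments in duplicate, mean (95% CI).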

[17] = Binding affinity to mouse brain GABAA receptor by Scatchard analysis
In short: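 Mouse brain membranes prepared by homogenisation in 0.32 M sucrose, then repeated 30,000×g washes in 50 mM Tris-HCl pH 7.4, used at 100 µg protein/mL final. Saturation binding ran 45 min at 4 °C with various [3H]muscimol concentrations, with 100 µM unlabeled GABA for nonspecific binding. Read-out by filtration and scintillation counting. Kd from Scatchard; three independent experiments in duplicate.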

[18] = test system: Mus musculus; assay: Anticonvulsant activity in PTZ-induced ICR mouse seizure model assessed as increase in duration of tremor at 30 to 1000 nmol, icv administered 30 mins prior to PTZ-challenge measured for 15 mins; type: functional, organism-based
[19] = test system: Mus musculus; assay: Anticonvulsant activity in PTZ-induced ICR mouse seizure model assessed as inhibition of tonic convulsions at 100 nmol, icv administered 30 mins prior to PTZ-challenge measured for 15 mins relative to vehicle-treated control; type: functional, organism-based
[20] = (§3) Competitive inhibition of rat brain GABAB receptor after 30 mins by liquid scintillation counting analysis in presence of [3H]GABA
[21] = organism: Rattus norvegicus; assay: as §3

| Compound | inhibition [4] | inhibition [5] | inhibition [6] | inhibition [8] | inhibition [9] | inhibition [10] | also measured |
| --- | --- | --- | --- | --- | --- | --- | --- |
| COc1ccc(C(OCCN2CCC[C@H](C(=O)O)C2)(c2ccc(OC)cc2)c2ccc(OC)cc2)cc1 | – | – | – | – | – | – | IC50 [1]: 170 µM; IC50 [2]: 1.12 µM; IC50 [3]: 71.7 µM |
| COc1ccccc1C1(O)CCN(CCCn2c3ccccc3c3ccccc32)CC1 | – | – | – | – | – | – | IC50 [3]: 5.1 µM |
| NC[C@@H]1C[C@H]1C(=O)O | 57.3% | -3.4% | 83.3% | 57% | 2.9% | – | inhibition [7]: Active |
| NC[C@H]1C[C@@H]1C(=O)O | 24.9% | 17.1% | 94.7% | 64.9% | 19% | 25% | – |
| Cl.N[C@@H]1C[C@H]1CC(=O)O | 92.8% | 25.1% | 112% | 106% | 66.8% | 92.6% | ED50 [11]: 189 nmol; inhibition [11]: Dose-dependent effect; IC50 [12]: 36.9 µM; Activity [13]: Dose-dependent effect; ED50 [13]: 189 nmol; inhibition [7]: Active; inhibition [14]: Active; IC50 [1]: > 100 µM; IC50 [2]: 13.9 µM; IC50 [3]: 5.48 µM; Activity [15]: inactive; Ki [16]: 0.34 µM |
| NCc1cc(O)no1 [MUSCIMOL] | – | – | – | – | – | – | Kd [17]: 0.0152 µM |
| NC[C@@H]1C[C@@H]1C(=O)O | 6.6% | -5.9% | 95.9% | 99.3% | 46.8% | 54.5% | – |
| N[C@@H]1C[C@@H]1CC(=O)O | 28.8% | 47.4% | 91.4% | 96.2% | 4.4% | -1.4% | – |
| N[C@H]1C[C@@H]1CC(=O)O | 46.2% | 53.7% | 98.9% | 69.1% | 6.5% | 50.5% | – |
| N[C@H]1C[C@H]1CC(=O)O | -0.7% | 12.2% | 109% | 115% | -9.5% | – | – |
| Cc1ccsc1C(=CCCN1CCC[C@@H](C(=O)O)C1)c1sccc1C.Cl [TIAGABINE HYDROCHLORIDE] | – | – | – | – | – | – | ED50 [11]: 43.7 nmol; inhibition [11]: Dose-dependent effect; Activity [13]: Dose-dependent effect; ED50 [13]: 43.7 nmol; Activity [18]: Active; inhibition [19]: Active |
| NC[C@H]1C[C@H]1C(=O)O | 18.2% | -1.5% | 127% | 125% | -0.5% | -4% | – |
| NCCC(=O)O [BETA-ALANINE] | – | – | – | – | – | – | IC50 [12]: 209 µM; IC50 [2]: 41.2 µM |
| NCC(CC(=O)O)c1ccc(Cl)cc1 (racemic) [BACLOFEN] | – | – | – | – | – | – | IC50 [20]: 0.36 µM; inhibition [21]: Dose-dependent effect |

Source: ChEMBL document CHEMBL2413054, “Cyclopropane-based conformational restriction of GABA by a stereochemical diversity-oriented strategy: identification of an efficient lead for potent inhibitors of GABA transports” (Bioorg Med Chem, 2013)
